# In ChEMBL document CHEMBL1949569, “Galactolipids from Bauhinia racemosa as a new class of antifilarial agents against human lymphatic filarial parasite, Brugia malayi” (Eur J Med Chem, 2012):
# The source made the active and inactive calls. No cut-off for these calls is given here.
# What was measured:
# Brugia malayi [1] = experiment: Antifilarial activity against microfilariae Brugia malayi assessed as inhibition of motility at 31.25 ug/ml incubated for 48 hrs followed by washout measured after 1 hr in the absence of drug by microscopic analysis; format: functional
# In short: (§1)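 Microfilariae came from jird peritoneal fluid passed through a 5.0 µm membrane filter. Twenty live mf per well in 200 µL medium, in duplicate, were given two-fold dilutions from 31.25 µg/mL. Incubation matched the adult worms (48 h, 37 °C, CO2). Motility was scored and reported as % reduction vs untreated control.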
# Brugia malayi [2] = experiment: Antifilarial activity against adult Brugia malayi at 31.25 ug/ml by MTT assay relative to control; format: functional
# In short: (§2)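 Adult female worms were recovered from jird peritoneal cavity 120–150 days after i.p. L3 inoculation. One worm per well sat in 1000 µL RPMI 1640 with antibiotics and 10% FBS, in duplicate, 48 h at 37 °C in CO2. After motility scoring, worms went through the MTT reduction assay. Result is % inhibition of MTT reduction vs untreated control.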
# Brugia malayi [3] = experiment: Antifilarial activity against adult Brugia malayi assessed as inhibition of motility at 31.25 ug/ml incubated for 48 hrs followed by washout measured after 1 hr in the absence of drug by microscopic analysis; format: functional
# In short: (§3)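 Single fully motile female worms from jird peritoneal cavity were exposed in duplicate wells (1000 µL RPMI 1640, antibiotics, 10% FBS) to two-fold dilutions from 31.25 µg/mL, 48 h, 37 °C, CO2. Worms were moved to drug-free medium and motility was read microscopically 1 h later. Result is % motility reduction vs untreated control.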
# Brugia malayi [4] = experiment: Antifilarial activity against microfilariae Brugia malayi assessed as inhibition of motility at 3.9 ug/ml incubated for 48 hrs followed by washout measured after 1 hr in the absence of drug by microscopic analysis; format: functional; in short: as §1
# [5] = (§4) Cytotoxicity against african green monkey Vero cells after 72 hrs by resazurin dye-based fluorimetric analysis; format: cell-based; settings: chlorocebus sabaeus, Vero cells
# In short: (§5)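 Vero cells were seeded at 10,000 per well and left overnight at 37 °C in CO2. Samples were tested in triplicate from a 300 µg/mL top concentration in 3:1 serial dilutions, with drug-free and cell-free controls. Resazurin was added after 72 h drug exposure for 2–4 h, then read at ex 536/em 588 nm. CC50 was taken from fluorescence vs concentration.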
# Brugia malayi [6] = experiment: Antifilarial activity against microfilariae Brugia malayi after 48 hrs by MTT assay; format: functional, organism-based
# Brugia malayi [7] = experiment: Antifilarial activity against adult Brugia malayi infected in jird assessed as sterilized female worm at 50 mg/kg, ip administered for 5 consecutive days measured on day 51; format: functional; settings: route intraperitoneal
# In short: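 In the i.p.-transplanted adult B. malayi jird model, 50 mg/kg was given i.p. for 5 consecutive days, 5 animals per group. Necropsy on day 51 recovered peritoneal worms. Live females were teased in PBS pH 7.2 and uterine oocytes, eggs and mf checked microscopically for abnormality or death. Result is % sterilized females.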
# Brugia malayi [8] = experiment: Antifilarial activity against adult Brugia malayi assessed as inhibition of motility at 3.9 ug/ml incubated for 48 hrs followed by washout measured after 1 hr in the absence of drug by microscopic analysis; format: functional; in short: as §3
# Brugia malayi [9] = experiment: Antifilarial activity against microfilariae Brugia malayi assessed as inhibition of motility at 7.8 ug/ml incubated for 48 hrs followed by washout measured after 1 hr in the absence of drug by microscopic analysis; format: functional; in short: as §1
# Brugia malayi [10] = experiment: Antifilarial activity against adult Brugia malayi at 7.8 ug/ml by MTT assay relative to control; format: functional; in short: as §2
# Brugia malayi [11] = experiment: Antifilarial activity against adult Brugia malayi at 15.6 ug/ml by MTT assay relative to control; format: functional; in short: as §2
# Brugia malayi [12] = experiment: Antifilarial activity against adult Brugia malayi assessed as inhibition of motility at 7.8 ug/ml incubated for 48 hrs followed by washout measured after 1 hr in the absence of drug by microscopic analysis; format: functional; in short: as §3
# Brugia malayi [13] = experiment: Antifilarial activity against adult Brugia malayi after 48 hrs by MTT assay; format: functional, organism-based; in short: as §2
# Brugia malayi [14] = experiment: Antifilarial activity against microfilariae Brugia malayi assessed as inhibition of motility at 15.6 ug/ml incubated for 48 hrs followed by washout measured after 1 hr in the absence of drug by microscopic analysis; format: functional; in short: as §1
# Brugia malayi [15] = experiment: Antifilarial activity against adult Brugia malayi at 3.9 ug/ml by MTT assay relative to control; format: functional; in short: as §2
# Brugia malayi [16] = experiment: Antifilarial activity against adult Brugia malayi assessed as inhibition of motility at 15.6 ug/ml incubated for 48 hrs followed by washout measured after 1 hr in the absence of drug by microscopic analysis; format: functional; in short: as §3
# Brugia malayi [17] = experiment: Antifilarial activity against adult Brugia malayi infected in jird assessed as worm mortality at 50 mg/kg, ip administered for 5 consecutive days measured on day 51; format: functional; settings: route intraperitoneal
# In short: (§6)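 Jirds carrying intraperitoneally transplanted adult B. malayi (sub-periodic strain), 5 animals per group, dosed daily for 5 days. Killed on day 51 after a 50-day observation period. Worms recovered from the peritoneal cavity and scored microscopically for motility, death or encapsulation, giving % adulticidal activity over untreated control, mean ± SE. Live females teased in PBS pH 7.2 to score uterine-content abnormalities as sterilization.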
# [18] = Selectivity ratio of CC50 for african green monkey Vero cells to IC50 for microfilariae Brugia malayi; format: ADME, cell-based; settings: for selectivity ratio: Vero cells, read-out: Ratio CC50/IC50
# In short: (§7)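 SI = CC50 (Vero, resazurin assay) / IC50. IC50 came from % motility inhibition of adult female worms or mf over two-fold dilutions from MIC down to 0.3 µg/mL. It was derived from a concentration vs % motility-inhibition plot.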
# Vero = experiment: as §4; format: cell-based; settings: chlorocebus sabaeus, vero, 72 h; in short: as §5
# [19] = Selectivity ratio of CC50 for african green monkey Vero cells to IC50 for adult Brugia malayi; format: ADME, cell-based; in short: as §7
# Brugia malayi [20] = experiment: Antifilarial activity against adult Brugia malayi infected in jird assessed as worm mortality at 100 mg/kg, sc administered for 5 consecutive days measured on day 51; format: functional; settings: route subcutaneous; in short: as §6
# Brugia malayi [21] = experiment: Antifilarial activity against adult Brugia malayi infected in jird assessed as sterilized female worm at 100 mg/kg, sc administered for 5 consecutive days measured on day 51; format: functional; settings: route subcutaneous
# In short: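 Jirds carrying i.p.-transplanted adult B. malayi got 100 mg/kg s.c. daily for 5 days, 5 animals per group. They were euthanized on day 51 and worms recovered from the peritoneal cavity. Live females were teased in PBS pH 7.2 and uterine contents examined microscopically. Any abnormal or dead oocytes, eggs or mf counted as sterilized, reported as % sterile females.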
# Brugia malayi [22] = experiment: Antifilarial activity against adult Brugia malayi at 1.9 ug/ml by MTT assay relative to control; format: functional; in short: as §2
# Brugia malayi [23] = experiment: Antifilarial activity against adult Brugia malayi assessed as inhibition of motility at 1.9 ug/ml incubated for 48 hrs followed by washout measured after 1 hr in the absence of drug by microscopic analysis; format: functional; in short: as §3
# Brugia malayi [24] = experiment: Antifilarial activity against microfilariae Brugia malayi assessed as inhibition of motility at 1.9 ug/ml incubated for 48 hrs followed by washout measured after 1 hr in the absence of drug by microscopic analysis; format: functional; in short: as §1
# [25] = Brugia malayi, 48 h, read-out: IC50
Compound,inhibition at 31.25 µg/mL (Brugia malayi [1]),inhibition at 31.25 µg/mL (Brugia malayi [2]),inhibition at 31.25 µg/mL (Brugia malayi [3]),CC50 at 72 h [5],"MIC (Brugia malayi [6]; Brugia malayi, 48 h)",IC50 (Brugia malayi [6]; [25]),Activity (Brugia malayi [7]),inhibition at 7.8 µg/mL (Brugia malayi [9]),inhibition at 7.8 µg/mL (Brugia malayi [10]),inhibition at 15.6 µg/mL (Brugia malayi [11]),MIC (Brugia malayi [13]),inhibition at 15.6 µg/mL (Brugia malayi [14]),Activity (Brugia malayi [17]),selectivity ratio [18],also measured
Oc1cc(O)c2c(c1)O[C@@H](c1ccc(O)c(O)c1)[C@H](O)C2 [(-)-CATECHIN],60%,43.2%,60%,,,,,,,,,,,,
CC/C=C\C/C=C\C/C=C\CCCCCCCC(=O)OC[C@H](CO[C@@H]1O[C@H](CO[C@H]2O[C@H](CO)[C@H](O)[C@H](O)[C@H]2O)[C@H](O)[C@H](O)[C@H]1O)OC(=O)CCCCCCCCCCCCCCC,100%,30%,50%,> 100 µg/mL,31.2 µg/mL,2.7 µg/mL,0%,90%,0%,0%,inactive,95%,-45.8%,> 37,inhibition at 3.9 µg/mL (Brugia malayi [4]): 70%; inhibition (Brugia malayi [8]): inactive; inhibition (Brugia malayi [12]): inactive; inhibition at 3.9 µg/mL (Brugia malayi [15]): 0%; inhibition (Brugia malayi [16]): inactive
IVERMECTIN [listing 1 of 2 here],,,,,,,,,,,,,,,CC50 (Vero): 52.84 µg/mL; IC50 (Brugia malayi [6]): 3.62 µg/mL; Ratio CC50/IC50 ([19]; vero): > 62.11; Ratio CC50/IC50 ([18]; vero): > 27.62
O=C(O)c1ccc(O)c(O)c1 [PROTOCATECHUIC ACID],60%,20.6%,50%,,,,,,,,,,,,
CCN(CC)C(=O)N1CCN(C)CC1 [DIETHYLCARBAMAZINE],,,,,,,,,,,inactive,,,,MIC (Brugia malayi [6]): inactive; Activity (Brugia malayi [20]): -30.5%; Activity (Brugia malayi [21]): 0%
"Oc1ccc([C@H]2Oc3cc(O)cc(O)c3C[C@H]2O)cc1 [EPIAFZELECHIN (2R,3R)(-)]",59%,14.8%,50%,,,,,,,,,,,,
Oc1cc(O)c2c(c1)O[C@H](c1ccc(O)c(O)c1)[C@H](O)C2 [(-)-EPICATECHIN],50%,34.8%,50%,,,,,,,,,,,,
CCCCCCCC/C=C\CCCCCCCC(=O)OC[C@H](CO[C@@H]1O[C@H](CO[C@H]2O[C@H](CO)[C@H](O)[C@H](O)[C@H]2O)[C@H](O)[C@H](O)[C@H]1O)OC(=O)CCCCCCCCCCCCCCC,100%,24.6%,50%,> 100 µg/mL,31.2 µg/mL,1.05 µg/mL,0%,90%,0%,0%,inactive,99%,-54.15%,> 95.2,inhibition at 3.9 µg/mL (Brugia malayi [4]): 80%; inhibition (Brugia malayi [8]): inactive; inhibition (Brugia malayi [12]): inactive; inhibition at 3.9 µg/mL (Brugia malayi [15]): 0%; inhibition (Brugia malayi [16]): inactive
CC/C=C\C/C=C\C/C=C\CCCCCCCC(=O)OC[C@H](CO[C@@H]1O[C@H](CO[C@H]2O[C@H](CO)[C@H](O)[C@H](O)[C@H]2O)[C@H](O)[C@H](O)[C@H]1O)OC(=O)CCCCCCC/C=C\C/C=C\C/C=C\CC,100%,82.9%,100%,> 100 µg/mL,15.6 µg/mL,1.61 µg/mL,0%,99%,61.8%,75%,3.9 µg/mL,100%,-58.3%,> 62.2,"inhibition at 3.9 µg/mL (Brugia malayi [4]): 95%; inhibition at 1.9 µg/mL (Brugia malayi [22]): 43.6%; inhibition at 3.9 µg/mL (Brugia malayi [8]): 100%; inhibition at 7.8 µg/mL (Brugia malayi [12]): 100%; IC50 (Brugia malayi [13]): 1.25 µg/mL; inhibition at 3.9 µg/mL (Brugia malayi [15]): 52.1%; selectivity ratio ([19]; Vero cells, read-out: Ratio CC50/IC50): > 80; inhibition at 15.6 µg/mL (Brugia malayi [16]): 100%; inhibition at 1.9 µg/mL (Brugia malayi [23]): 90%; inhibition at 1.9 µg/mL (Brugia malayi [24]): 60%"
CCCCCCCCCCCCCCCCCCCCCCCCCCCCO [OCTACOSANOL],100%,32.6%,50%,> 100 µg/mL,31.2 µg/mL,3.26 µg/mL,0%,85%,0%,0%,inactive,95%,-49.95%,> 30.7,inhibition (Brugia malayi [12]): inactive; inhibition (Brugia malayi [16]): inactive
IVERMECTIN [listing 2 of 2 here],,,,,,,,,,,,,,,MIC (Brugia malayi [6]): 125 µg/mL
